Experimental data published in ChEMBL document CHEMBL1127531, “Selective type IV phosphodiesterase inhibitors as antiasthmatic agents. The syntheses and biological activities of 3-(cyclopentyloxy)-4-methoxybenzamides and analogues” (J Med Chem, 1994).

What was measured:
[1] = target: T1, Phosphodiesterase 4A (Sus scrofa, UniProt O77823); assay: Inhibitory potency against pig aortic PDE IV
T1 sequence (O77823 whole entry): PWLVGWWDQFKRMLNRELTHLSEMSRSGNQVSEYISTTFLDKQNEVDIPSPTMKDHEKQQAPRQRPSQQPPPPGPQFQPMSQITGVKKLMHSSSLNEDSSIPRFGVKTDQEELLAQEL
Method in brief: (§1)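 Pig aortic PDE isozymes were separated by DEAE-trisacryl anion-exchange chromatography. PDE III was assayed in the presence of rolipram (10 µM) and PDE IV in the presence of siguazodan (10 µM) to exclude cross-contamination.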

[2] = Inhibitory potency against pig aortic PDE III.; set-up: species or system Sus scrofa; method in brief: as §1
[3] = target: Phosphodiesterase 1 (Sus scrofa); assay: Inhibitory potency against pig aortic PDE I.
[4] = system: Cavia porcellus; assay: In vivo bronchodilator effect on histamine-induced bronchospasm in anaesthetized guinea pigs at 100 ug intravenous dose; format: functional
[5] = target: T2, Phosphodiesterase 4 (Homo sapiens, UniProt P27815+Q08499+Q07343+Q08493); assay: Inhibition of guinea pig PDE IV; format: protein assay, Cavia porcellus; conditions: target entry is the homologue from another species
[6] = organism: Cavia porcellus; assay: Inhibition of superoxide O2-generation from guinea pig peritoneal eosinophils; format: functional
Method in brief: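 Guinea pig peritoneal eosinophils (10^6/well) were incubated for 45 min at 37 °C in HBSS with p-iodonitrotetrazolium violet (0.5 mg/mL). Superoxide was measured as SOD-inhibitable dye reduction: cells were pelleted and dissolved overnight at room temperature in DMSO/0.6 M HCl, and absorbance was read at 492 nm.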

[7] = system: Cavia porcellus; assay: In vivo bronchodilator effect on histamine-induced bronchospasm in anaesthetized guinea pigs at 50 ug intravenous dose; format: functional
[8] = target: T2, Phosphodiesterase 4; assay: Inhibition of solubilized eosinophil PDE IV; format: protein assay, Cavia porcellus
[9] = system: Cavia porcellus; assay: In vivo bronchodilator effect on histamine-induced bronchospasm in anaesthetized guinea pigs at 20 ug intravenous dose; format: functional
[10] = system: Cavia porcellus; assay: In vivo bronchodilator effect on histamine-induced bronchospasm in anaesthetized guinea pigs at 10 ug intravenous dose; format: functional
[11] = system: Cavia porcellus; assay: In vivo bronchodilator effect on histamine-induced bronchospasm in anaesthetized guinea pigs at 200 ug intravenous dose; format: functional

Structure (SMILES)	IC50 [1] [µM]	IC50 [2] [µM]	further results
COc1ccc(C(=O)Nc2c(C)cncc2C)cc1OC1CCCC1	0.035	–	–
COc1ccc(C(=O)Nc2ccccc2O)cc1OC1CCCC1	1.3	> 200	IC50 [3]: > 200 µM
COc1ccc(C(=O)Nc2c(F)cccc2F)cc1OC	0.9	–	–
COc1ccc(C(=O)Nc2c(F)cccc2F)cc1	37	–	–
COc1ccc(C(=O)Nc2c(Cl)c[n+]([O-])cc2Cl)cc1OC1CCCC1	0.002	–	Duration [4]: 39 min; Reduction [4]: 54%; IC50 [5]: 0.0023 µM; IC50 [6]: 0.3 µM; Duration [7]: 18 min; Reduction [7]: 45%; IC50 [8]: 0.002 µM
CCCOc1cc(C(=O)Nc2c(F)cccc2F)ccc1OC	1.6	–	–
COc1ccc(C(=O)Nc2c(Cl)cncc2Cl)cc1OC1CCCC1	–	–	Reduction [9]: 56%; IC50 [6]: 0.024 µM; Reduction [7]: 78%; Reduction [10]: 36%
COc1ccc(C(=O)Nc2c(C)cccc2Cl)cc1OC1CCCC1	0.1	> 1000	IC50 [3]: > 1000 µM
COc1ccc(C(=O)NCc2ccccc2Cl)cc1OC1CCCC1	> 1000	–	–
COc1ccc(C(=O)Nc2ccccc2)cc1OC1CCCC1	2.6	> 1000	Duration [11]: 6 min; Reduction [9]: 32%; IC50 [5]: 2.566 µM; IC50 [6]: > 10 µM; IC50 [8]: 0.145 µM
COc1ccc(C(=S)Nc2ccccc2Cl)cc1OC1CCCC1	0.2	–	–
COc1ccc(C(=O)Nc2ccccc2Cl)cc1OC	0.65	–	–
COc1ccc(C(=O)Nc2ccccc2C#N)cc1OC1CCCC1	2.5	9.5	–
COc1ccc(C(=O)Nc2ccccc2C(C)=O)cc1OC1CCCC1	1.2	> 40	–
O=C(Nc1c(F)cccc1F)c1cccc(OC2CCCC2)c1	15	–	–
CCCCOc1cc(C(=O)Nc2c(F)cccc2F)ccc1OC	0.3	–	–
COc1ccc(C(=O)Nc2cnccn2)cc1OC1CCCC1	0.25	–	–
COc1ccc(C(=O)Nc2ccccc2C)cc1OC1CCCC1	0.3	> 1000	IC50 [3]: > 1000 µM

Structure (SMILES)	IC50 [1] [µM]	IC50 [2] [µM]	further results
COc1ccc(C(=O)Nc2ccccc2Cl)cc1OC(=O)C1CCCC1	> 1000	–	–
COc1ccc(C(=O)Nc2c(Cl)cncc2Cl)cc1OC1CC2CCC1C2 (racemic)	0.001	–	Duration [4]: 59 min; Reduction [4]: 80%; IC50 [5]: 0.0014 µM; IC50 [6]: 0.022 µM; Duration [7]: 29 min; Reduction [7]: 35%; IC50 [8]: 0.0005 µM
COc1ccc(C(=O)Nc2ccccc2C(=O)c2ccccc2)cc1OC1CCCC1	1.7	> 40	IC50 [3]: > 40 µM
COc1ccc(C(=O)Nc2ccccc2Br)cc1OC1CCCC1	0.13	> 1000	IC50 [3]: > 1000 µM
COc1ccc(C(=O)Nc2c(Cl)cncc2Cl)cc1OC	0.1	–	–
COc1ccc(C(=O)Nc2c(C)cccc2C)cc1OC1CCCC1	0.1	> 200	Duration [4]: 16 min; Reduction [4]: 24%; IC50 [5]: 0.106 µM; IC50 [6]: 0.17 µM; IC50 [8]: 0.065 µM
COc1ccc(C(=O)Nc2ccccc2Cl)cc1OC1CCCC1	0.19	> 200	Duration [4]: 27 min; Reduction [4]: 43%; IC50 [3]: > 200 µM; IC50 [5]: 0.186 µM; IC50 [6]: 0.45 µM; IC50 [8]: 0.051 µM
COc1ccc(C(=O)Nc2ccccc2Cl)cc1OC(C)=O	70	–	–
CCCCOc1cc(C(=O)Nc2c(Br)cncc2Br)ccc1OC	0.07	–	–
COc1ccc(C(=O)Nc2cccc(C)c2)cc1OC1CCCC1	1	> 200	–
COc1ccc(C(=O)Nc2c(Cl)cncc2Cl)cc1OC1CCCCC1	0.05	–	–
COc1ccc(C(=O)Nc2ncccc2Cl)cc1OC1CCCC1	0.36	–	–
COc1ccc(C(=O)Nc2ccncc2)cc1OC1CCCC1	0.8	–	–
COc1ccc(C(=O)Nc2c(Br)cccc2Br)cc1OC1CCCC1	0.4	> 1000	–
COc1ccc(C(=O)Nc2ccccc2SC)cc1OC1CCCC1	1.2	> 200	IC50 [3]: > 200 µM
COc1ccc(C(=O)Nc2cccc(Cl)c2)cc1OC1CCCC1	1.3	> 40	IC50 [3]: > 40 µM
COc1ccc(C(=O)Nc2ccc(F)cc2)cc1OC1CCCC1	> 1000	> 1000	IC50 [3]: > 1000 µM
COc1ccc(C(=O)Nc2c(Cl)cccc2Cl)cc1OC1CCCC1	0.023	> 1000	Duration [4]: 34 min; Reduction [4]: 48%; Duration [11]: 30 min; Reduction [9]: 55%; IC50 [5]: 0.023 µM; IC50 [6]: 0.53 µM; IC50 [8]: 0.005 µM
